Measurements taken from ChEMBL document CHEMBL2434893, “Synthesis, DNA binding and anti-leukemic activity of an aminoacyl nucleolipid” (Bioorg Med Chem Lett, 2013).

Key:
[1] = system: HOP-62; assay: Cytotoxicity against human HOP62 cells assessed as cell growth at 10 uM after 48 hrs by SRB assay relative to control; type: functional; conditions: HOP-62, 48 h, read-out: Activity
How it was run: (§1)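 NCI Developmental Therapeutics Program 60-cell-line screen at a single dose of 10 μM. Cells incubated with compound for 48 h at 37 °C before viability determination.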

[2] = Stability in phosphate buffer assessed as formation of guanine-tetraplex structure at 0.2 to 3.9 mM at 25 degC by CD spectrophotometric analysis; type: physicochemical; conditions: 3900 µM
How it was run: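 GRP78 DNA duplex was annealed from complementary single strands in phosphate binding buffer (140 mM KCl, 1 mM MgCl₂, 5 mM Na₂HPO₄, pH 7.2), then titrated with ligand at 0.2–3.9 mM. CD spectra were recorded, and molar ellipticity was followed at the 260–280 nm maximum and the 248 nm minimum.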

[3] = system: T47D; assay: Cytotoxicity against human T47D cells assessed as cell growth at 10 uM after 48 hrs by SRB assay relative to control; type: functional; conditions: read-out: Activity
How it was run: (§2)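 Single-dose (10 μM) screen run by the NCI Developmental Therapeutics Program on its 60 human cancer cell line panel. Viability was determined after 48 h incubation with the cells at 37 °C.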

[4] = system: TK-10; assay: Cytotoxicity against human TK10 cells assessed as cell growth at 10 uM after 48 hrs by SRB assay relative to control; type: functional; conditions: TK-10, 48 h, read-out: Activity; how it was run: as §2
[5] = system: SN12C; assay: Cytotoxicity against human SN12C cells assessed as cell growth at 10 uM after 48 hrs by SRB assay relative to control; type: functional; conditions: read-out: Activity; how it was run: as §2
[6] = Cytotoxicity against human NCI-ADR-RES cells assessed as cell growth at 10 uM after 48 hrs by SRB assay relative to control; type: functional; conditions: read-out: Activity; how it was run: as §1
[7] = system: SK-MEL-5; assay: Cytotoxicity against human SK-MEL-5 cells assessed as cell growth at 10 uM after 48 hrs by SRB assay relative to control; type: functional; conditions: SK-MEL-5, 48 h, read-out: Activity; how it was run: as §1

Which growth at 10 µM [1] does the source give for CCCCCCCCCCCCCCCC(=O)O[C@@H]1[C@H](OC(=O)CCCCCCCCCCCCCCC)[C@@H](C(=O)N[C@@H](CCCCN)C(=O)OC)O[C@H]1n1cnc2c(=O)[nH]c(NC(=O)C(C)C)nc21.Cl here?
The growth at 10 µM was 104%.

And the Stability [2]?
Its Stability is “Stable”.

And the growth at 10 µM [3]?
The growth at 10 µM was 88.2%.

What about the growth at 10 µM [4] of the same compound?
Its growth at 10 µM is 101%.

What about the growth at 10 µM [5] of the same compound?
Its growth at 10 µM is 105%.

And the growth at 10 µM [6]?
The growth at 10 µM was 102%.

What about the growth at 10 µM [7] of the same compound?
The growth at 10 µM was 101%.
